Reference: ChEMBL document CHEMBL4811300, “Design, synthesis, and biological evaluation of novel bifunctional thyrointegrin antagonists for neuroblastoma” (Bioorg Med Chem, 2021)

Legend:
[1] = Drug uptake in human SK-N-F1 cells at 10 uM measured upto 60 mins by LC-MS/MS analysis; format: ADME, cell-based; conditions: sk-n-fi, 1 h
Method in brief: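 SK-N-F1 cells (~1M) were exposed to compound at 10 uM per the figure legend; the methods text gives 1 µM. Incubation lasted 15, 30 and 60 min. Cells were washed with PBS, pelleted at 5,000g for 10 min, homogenized in acetonitrile and extracted. The residue was reconstituted in acetonitrile/water 80/20. Quantification was by LC-MS/MS (positive ESI MRM) against 1–1000 ng/mL standards.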

[2] = system: SK-N-FI; assay: Antitumor activity against human SK-N-FI cells xenografted in Ncr nude mouse assessed as reduction of tumor weight at 3 mg/kg, sc dosed daily up to 20 days relative to control; format: functional; set-up: scale not given: the % may be the effect or the level left; conditions: time day <=20
Method in brief: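 SK-N-F1 xenografts: 2 million cells per implant, 4 mice per group, with treatment starting once tumors reached 500 mm³. Dosing was 3 mg/kg s.c. once daily for 20 days (the methods say 21) against PBS vehicle control. Animals were sacrificed at study end, and tumors were excised and weighed.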

[3] = system: SK-N-FI; assay: Antitumor activity against human SK-N-FI cells xenografted in Ncr nude mouse assessed as increase in necrotic cells in tumor at 3 mg/kg, sc dosed daily up to 20 days by H and E staining based light microscopic analysis relative to control; format: functional; conditions: time day <=20
Method in brief: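 SK-N-F1 cells (2 million per implant) were grown in mice (4 per group) until tumors reached 500 mm³. Mice were then dosed at 3 mg/kg s.c. once daily for 20 days against PBS vehicle; the methods section states 21 days. Harvested tumors were fixed in 10% formalin for at least 48 h, paraffin-embedded, sectioned and H&E stained. Necrosis, fibrosis and debris area was scored microscopically at 4X, 10X and 40X.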

Drug uptake [1] | Structure (SMILES) | Activity [2] [%] | Activity [3] [%]
Active | CC(C)(C)OC(=O)NCc1ccc(OCCOCCOCCOCCOCCOCCOCCn2cc(COc3c(I)cc(Oc4c(I)cc(CC(=O)O)cc4I)cc3I)nn2)cc1 |  | 
 | N=C(N)NCc1ccc(OCCOCCOCCOCCOCCOCCOCCOCCN2CCN(CCCOc3c(I)cc(Oc4c(I)cc(CC(=O)O)cc4I)cc3I)CC2)cc1 | 90 | 98
Active | N=C(N)NCc1cccc(I)c1 [IOBENGUANE] |  | 
